M4 antag: antagonists of human muscarinic M4 receptor (CHRM4). P08173. CHO-hM4 cells, ACh EC80, Fluo-8 calcium fluorescence. inhibition, % at 3 µM. hit rate 0.73% among 360,000. AID 624125;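 active means inhibition above its plate's cutoff, the mean inhibition of sample wells plus 3 SD, cut at about 27% in these data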;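 further: 0% = acetylcholine EC80 with DMSO and 100% = DMSO without agonist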
Target sequence (P08173 whole entry, looked up): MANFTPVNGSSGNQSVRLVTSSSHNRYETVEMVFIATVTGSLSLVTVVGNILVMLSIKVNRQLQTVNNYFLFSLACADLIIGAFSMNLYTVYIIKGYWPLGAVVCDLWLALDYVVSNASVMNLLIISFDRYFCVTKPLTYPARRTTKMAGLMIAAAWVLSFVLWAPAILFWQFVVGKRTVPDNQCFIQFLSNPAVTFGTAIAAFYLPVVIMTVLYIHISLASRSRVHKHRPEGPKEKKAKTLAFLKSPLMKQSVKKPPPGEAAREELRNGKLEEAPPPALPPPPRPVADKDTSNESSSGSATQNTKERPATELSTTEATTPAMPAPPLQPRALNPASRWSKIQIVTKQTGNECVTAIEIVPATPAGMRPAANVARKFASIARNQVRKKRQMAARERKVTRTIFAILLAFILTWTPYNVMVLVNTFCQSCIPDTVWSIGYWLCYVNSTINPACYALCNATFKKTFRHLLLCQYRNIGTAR
CHRM5 PAM: potentiates acetylcholine response at human M5 receptor. P08912. CHO-K1 hM5, Fluo-8 calcium, ACh EC20 PAM; 0% = ACh EC20, 100% = ACh EC100. activation, % at 3 µM. hit rate 0.3% among 360,000. AID 624038;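 active means activation above the run cutoff, the mean activation of all test compounds plus 3 SD, cut at about 18% in these data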
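Measured by: Fluo-8 calcium fluorescence; material: human M5 receptor in CHO-K1 cells; schedule: Post-acetylcholine fluorescence recording 140 s; benchmarks: low control EC20 acetylcholine (0%), high control EC100 acetylcholine (100%); read-out: Max/basal fluorescence ratio as % of EC20–EC100 ACh window; compound: single dose, 3 µM nominal final test concentration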
M5 ag: CHRM5 agonism in calcium assay. CHO-K1 hM5 cells, Fluo-8 calcium fluorescence; 0% DMSO wells, 100% maximal acetylcholine response. activation, % at 3 µM. hit rate 0.19% among 360,000. AID 624037;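 active means activation above the run's mean over test compounds plus 3 SD, cut at about 23% in these data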;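 further: signal is peak over basal fluorescence ratio across the kinetic read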
M5 antag: antagonists of human muscarinic M5 receptor (CHRM5); AID 624040; inhibition, % at 3 µM; CHO-hM5 cells, Fluo-8 calcium fluorescence, ACh EC80; hit rate 0.59% among 360,000;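 active means inhibition above a per-plate cutoff, the mean of that plate's test compounds plus 3 SD, cut at about 27% in these data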;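 further: 0% = acetylcholine EC80 with DMSO and 100% = DMSO without agonist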
CHRM4 PAM: positive allosteric modulators of human muscarinic M4 receptor; activation, % at 3 µM; P08173; CHO-K1 hM4/Gqi5, Fluo-8 calcium fluorescence, ACh EC20; 0% = ACh EC20, 100% = maximal ACh; hit rate 0.4% among 360,000;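 active means activation above its plate's cutoff, the mean activation of sample wells plus 3 SD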
CHRM4 agonist: CHRM4 agonism in calcium assay; P08173; CHO-K1 hM4/Gqi5, Fluo-8 calcium fluorescence; vehicle 0%, full acetylcholine response 100%; activation, % at 3 µM; hit rate 0.14% among 360,000;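 active means activation above the run mean over all test wells plus 3 SD, cut at about 32% in these data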;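 further: peak over basal fluorescence ratio per well then scaled between controls; 0% = DMSO wells and 100% = acetylcholine at EC100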
Active calls of the source: *. An excerpt weighted towards active compounds, which were near 1.9% of everything screened.

SMILES	M4 antag	CHRM5 PAM	M5 ag	M5 antag	CHRM4 PAM	CHRM4 agonist
O=C(NCc1cccs1)c1ccc(Cl)c(S(=O)(=O)N2CCCC2)c1	-10	-5	0	1	-6	6
CC1CCN(Cc2ccc(NC(=O)C3CCN(c4nnc(-n5cccc5)s4)CC3)cc2)CC1	33*	-5	-5	-4	-16	5
CCOc1ccc(N2CC(C(=O)N3CCN(c4ccccn4)CC3)CC2=O)cc1 (stereo not drawn)	-2	-1	2	8	5	2
S=C(NCCc1ccccc1)N1CCCC1	-1	8	-5	3	-11	1
CCC(C)Sc1ccc(-c2nc3ccc(C)cn3c2NCc2ccccc2)cc1OC (stereo not drawn)	44*	-38	-7	24	-5	10
Cc1ccc(NC(=S)NCCSc2ccc(Cl)cc2)cc1	36*	-33	-15	17	-28	8
CCCC(=O)OCCNc1cc(Sc2nc3ccccc3[nH]2)c2nonc2c1[N+](=O)[O-]	55*	-2	-4	34*	-14	4
CCOC(=O)c1c(S(=O)(=O)Nc2ccccc2OCC)c(C)n(C)c1C	-2	2	-3	-3	6	1
COc1ccc(S(=O)(=O)N2CCN(c3ccccc3)CC2)cc1	4	-12	-5	28*	1	1
OCCCNc1ncnc2c1ncn2[C@H]1CN(C2CCCC2)C[C@@H](CO)O1	-4	0	1	3	3	1
COc1ccc(-n2ccnc2CN2CCN(C3CCCC3)C(CCO)C2)cc1 (stereo not drawn)	0	0	-1	1	-5	0
CC[C@H](C)Cc1cn([C@@H](CCCCNC(=O)OC(C)(C)C)C(=O)NCCCCCCCCCCC(=O)N2CCN(C(=O)OC(C)(C)C)CC2)nn1	28*	-21	-2	9	-15	25
Cc1cccc(C2NC(c3cccc(C)c3)C([N+](=O)[O-])C(C)(C)C2[N+](=O)[O-])c1 (stereo not drawn)	1	-2	-4	0	0	-1
O=C1C(Nc2ccc(O)cc2)=C/C(=N/S(=O)(=O)c2cccs2)c2ccccc21	7	2	-7	35*	-10	9
C=CC[C@@H](CC(=O)N[C@@H](CO)Cc1ccccc1)C(=O)N[C@H](C)COC(=O)[C@@H](CC=C)Cc1ccc(F)cc1	5	5	3	5	26*	2
C[C@@]12C(=O)Nc3cc(F)c(F)cc3C(=O)N1[C@H]1c3ccccc3OC[C@@H]1[C@@H]2c1ccccc1	71*	-38	-4	23	-15	2
COCc1ccc(C(=O)N2CCCCC2C(=O)Nc2ccc(-n3nc(C)cc3C)cc2)o1 (stereo not drawn)	9	-1	4	-3	-7	4
CC(=O)Oc1ccc(N2C(=O)C3C4C=CC(CO)(O4)C3C2=O)cc1 (stereo not drawn)	-6	3	0	-6	12	1
CC[C@@H](C)[C@H](NC(=O)OC(C)(C)C)c1nnc(S(=O)(=O)Cc2cc(C)ccc2C)o1	48*	-2	-3	8	-15	2
Oc1ccc(Br)cc1-c1ccnn1-c1ccccc1	-13	7	-8	1	-6	0
Cc1cccc[n+]1CC(=O)N1c2ccccc2Sc2ccccc21	96*	-20	-11	99*	-24	0
C#CCOc1ccc(C2C3=C(COC3=O)Nc3cc4c(cc32)OCO4)cc1OC (stereo not drawn)	-11	7	-5	5	22*	2
CC1CN(C2=NC(=O)/C(=C/c3ccncc3)S2)CC(C)O1 (stereo not drawn)	-11	5	5	-2	-2	1
c1ccc(C(c2ccccc2)c2noc(CN3CCN(C4CCCC4)CC3)n2)cc1	30*	-20	-11	11	-21	0
O=C(COC(=O)c1ccc(F)c(S(=O)(=O)N2CCOCC2)c1)Nc1ccc2c(c1)OCO2	-13	-1	-1	0	11	3
SMILES	M4 antag	CHRM5 PAM	M5 ag	M5 antag	CHRM4 PAM	CHRM4 agonist
CC(Sc1nc(N)cc(=O)[nH]1)C(=O)NNC(=O)c1cccc(Cl)c1 (stereo not drawn)	-1	-4	0	-4	2	0
CN(C)Cc1cc(C(C)(C)c2ccccc2)ccc1O	2	-38	-11	29*	-9	4
CCOC(=O)c1ccc(N(C(=O)c2cnccn2)C(C(=O)NC2CCCCC2)c2cn(C)nc2C)cc1 (stereo not drawn)	12	3	-1	-1	-3	0
FC(F)(F)c1ccc(C2[C@H]3CN(CC4CCCCC4)[C@H](c4ccccc4)C34CC2(c2cccnc2)C4)cc1 (stereo partly drawn)	3	-7	0	5	-10	0
COCC(C)NC(=O)c1ccc(CN2CCc3ccccc3C2)cc1 (stereo not drawn)	28*	-5	-9	11	-16	1
COc1ccc(S(=O)(=O)N2CCC(C(=O)NCC(=O)Nc3c(C)cccc3C)CC2)cc1OC	-10	4	0	-8	25*	0
Cc1c(P(=O)(c2ccccc2)c2ccccc2)c2ccccc2n1C	5	2	2	-10	2	0
COc1ccc(C(CNc2ccc(S(=O)(=O)N3CCCC3)cc2[N+](=O)[O-])N2CCCC2)cc1 (stereo not drawn)	13	-17	-5	32*	-9	3
O=C(Nc1c(C(=O)C2CC2)oc2ccccc12)c1ccc(Cl)cc1	1	10	0	-5	26*	2
CCOc1ccccc1CNS(=O)(=O)c1ccc(-c2cnc(C3CC3)o2)cc1	28*	-16	3	28*	-11	19
CC(=O)Nc1cccc(NC(=O)CSc2ncc(-c3ccc(Cl)cc3)n2Cc2ccco2)c1	29*	-25	6	23	-15	18
COc1ccc(C(=O)NC(=S)NNC(=O)c2ccccc2O)cc1	-11	5	-4	1	4	2
Cc1[nH]c2ccccc2c1/C=N/NC(=O)c1cccc([N+](=O)[O-])c1	3	-5	-2	8	1	3
CCNc1ccc(C(=O)OCC(=O)NCCN2C(=O)CSC2=O)cc1[N+](=O)[O-]	-8	22*	5	-10	6	3
N#Cc1ccc(S(=O)(=O)NC2CC2)cc1	-12	5	-3	9	5	1
CC(C)(C)N(Cc1ccccc1)C(=O)c1ccc(Br)o1	-4	0	-9	2	1	-2
O=c1c2ccccc2nnn1CSc1nnc(COc2ccc(Cl)cc2)n1Cc1ccco1	-19	0	-2	-3	8	2
N/C(=N\OC(=O)Nc1cccc(C(F)(F)F)c1)c1ccno1	10	-17	0	27*	-7	7
CCCCCCc1nc2ccccc2c(=O)n1N	8	-12	-1	10	-11	11
Cc1ccc(C(=O)NC(C)c2ccc(F)cc2)cc1 (stereo not drawn)	1	-3	-4	7	6	0

High-throughput results (PubChem BioAssay)
